Experimental data: ChEMBL document CHEMBL2157939 (J Med Chem, 2012)
Active and inactive are the calls of the source.

Tests used:
Rattus norvegicus [1] = assay: Antinociceptive activity in iv dosed Sprague-Dawley rat chronic constriction injury model assessed as paw withdrawal threshold to von Frey filament-induced pain administered as bolus injection; format: functional
Procedure, shortened: (§1)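 Male SD rats (160−200 g at purchase) with CCI of left sciatic nerve (four loose silk ligatures, Bennett-Xie) under isoflurane. Single iv bolus doses 0.16 to 16 μmol/kg.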

Rattus norvegicus [2] = assay: Antinociceptive activity in po dosed Sprague-Dawley rat chronic constriction injury model assessed as reduction in Von Frey filament-induced mechanical allodynia in ipsilateral hind paw; format: functional
Rattus norvegicus [3] = assay: Antinociceptive activity in Sprague-Dawley rat chronic constriction injury model assessed as reduction in Von Frey filament-induced mechanical allodynia in ipsilateral hind paw at 8 umol/kg, po; format: functional, organism-based
Rattus norvegicus [4] = assay: Antinociceptive activity in Sprague-Dawley rat chronic constriction model assessed as reduction in Von Frey filament-induced mechanical allodynia in contralateral hind paw at 2 umol/kg, iv administered as bolus injection; format: functional, organism-based
Rattus norvegicus [5] = assay: Antinociceptive activity in Sprague-Dawley rat chronic constriction model assessed as reduction in Von Frey filament-induced mechanical allodynia in contralateral hind paw at 8 umol/kg, po; format: functional, organism-based
Rattus norvegicus [6] = assay: Antinociceptive activity in Sprague-Dawley rat chronic constriction model assessed as reduction in Von Frey filament-induced mechanical allodynia in ipsilateral hind paw at 2 umol/kg, iv administered as bolus injection 5 mins post-naloxone coadministration; format: functional, organism-based
Procedure, shortened: (§2)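 CCI rats (n = 6) given single sc naloxone hydrochloride 10 mg/kg or vehicle 5 min before single iv bolus of test item.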

[7] = Apparent permeability across human Caco2 cells at 200 uM by LC/MS analysis; format: ADME, cell-based; conditions: Caco-2
Procedure, shortened: (§3)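 Caco-2 monolayers (passages 55−75; DMEM with 10% FBS, 1% L-glutamine, 1% nonessential amino acids, 37 °C, 5% CO2) used for apparent permeability; compound quantified by LC-MS.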

[8] = Half life in human plasma at 1 mg/ml by RP-HPLC analysis; format: ADME, cell-free
Caco-2 [9] = assay: Permeability across human Caco2 cells at 200 µM by LC/MS analysis in presence of lactose; format: ADME, cell-based; conditions: caco-2, 200 µM; procedure, shortened: as §3
Caco-2 [10] = assay: Permeability across human Caco2 cells at 200 µM by LC/MS analysis in presence of galactose; format: ADME, cell-based; conditions: caco-2, 200 µM; procedure, shortened: as §3
Caco-2 [11] = assay: Permeability across human Caco2 cells at 200 µM by LC/MS analysis in presence of glucose; format: ADME, cell-based; conditions: caco-2, 200 µM; procedure, shortened: as §3
Mu-type opioid receptor [12] = biological target: T1, Mu-type opioid receptor (Homo sapiens, UniProt P35372); assay: Displacement of [3H]DAMGO from mu-opioid receptor expressed in CHOK1 cells after overnight incubation by scintillation proximity assay; format: cell-based, CHO-K1
T1 sequence (P35372 whole entry): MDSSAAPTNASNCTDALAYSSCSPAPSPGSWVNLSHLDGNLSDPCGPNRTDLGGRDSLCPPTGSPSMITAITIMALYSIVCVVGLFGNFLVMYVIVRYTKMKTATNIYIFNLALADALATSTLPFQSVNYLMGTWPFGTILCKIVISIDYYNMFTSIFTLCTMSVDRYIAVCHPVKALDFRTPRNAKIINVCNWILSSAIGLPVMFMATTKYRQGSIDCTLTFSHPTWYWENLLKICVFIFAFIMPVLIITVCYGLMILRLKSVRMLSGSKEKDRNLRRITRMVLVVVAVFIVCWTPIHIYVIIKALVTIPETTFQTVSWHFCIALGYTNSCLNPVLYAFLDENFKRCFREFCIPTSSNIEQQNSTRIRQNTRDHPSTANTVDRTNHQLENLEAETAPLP

[13] = biological target: Delta-type opioid receptor (Homo sapiens, UniProt P41143); assay: Displacement of [3H]DPDPE from delta-opioid receptor expressed in CHOK1 cells after overnight incubation by scintillation proximity assay; format: cell-based, CHO-K1
Chain of Delta-type opioid receptor (P41143 whole entry): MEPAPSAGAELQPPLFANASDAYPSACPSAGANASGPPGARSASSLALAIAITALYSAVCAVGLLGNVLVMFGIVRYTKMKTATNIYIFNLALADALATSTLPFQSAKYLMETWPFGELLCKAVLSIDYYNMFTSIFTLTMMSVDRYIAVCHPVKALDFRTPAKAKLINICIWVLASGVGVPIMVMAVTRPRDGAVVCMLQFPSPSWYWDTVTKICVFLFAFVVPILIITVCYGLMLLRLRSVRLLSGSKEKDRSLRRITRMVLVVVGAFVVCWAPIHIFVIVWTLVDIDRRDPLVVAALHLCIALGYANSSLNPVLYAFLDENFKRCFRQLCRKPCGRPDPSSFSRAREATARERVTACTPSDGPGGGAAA
Procedure, shortened: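 Competitive displacement of [3H]DPDPE from human DOR in membranes of stably transfected CHOK1 cells, WGA-coated SPA beads. Eight concentrations, 10 pM to 1 μM; three independent experiments in triplicate, mean ± SEM.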

[14] = Selectivity ratio of Ki for delta-opioid receptor to Ki for mu-opioid receptor
Procedure, shortened: (§4)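 Competitive displacement scintillation proximity assay on frozen membranes from CHO-K1 cells stably expressing human MOR, DOR or KOR, with wheatgerm agglutinin-coated SPA beads. Labels: MOR [3H]DAMGO, DOR [3H]DPDPE, KOR [3H]diprenorphine. Eight compound concentrations from 10 pM to 1 μM. Three independent experiments, each in triplicate, reported as mean ± SEM. The ratio is each Ki divided by the MOR Ki.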

[15] = Selectivity ratio of Ki for kappa-opioid receptor to Ki for mu-opioid receptor; procedure, shortened: as §4
Mu-type opioid receptor [16] = biological target: T1, Mu-type opioid receptor; assay: Agonist activity at mu-opioid receptor in human SH-SY5Y cells assessed as inhibition of forskolin-stimulated cAMP accumulation after 30 mins by immunoassay; format: functional, cell-based
Rattus norvegicus [17] = assay: Antinociceptive activity in Sprague-Dawley rat chronic constriction injury model assessed as paw withdrawal threshold to von Frey filament-induced pain at 5 and 16 umol/kg, iv administered as bolus injection measured at 15 mins; format: functional, organism-based; procedure, shortened: as §1
Rattus norvegicus [18] = assay: Antinociceptive activity in Sprague-Dawley rat chronic constriction injury model assessed as paw withdrawal threshold to von Frey filament-induced pain at 5 and 16 umol/kg, iv administered as bolus injection measured up to 1.5 hrs; format: functional, organism-based; procedure, shortened: as §1
Rattus norvegicus [19] = assay: Antinociceptive activity in Sprague-Dawley rat chronic constriction injury model assessed as reduction in Von Frey filament-induced mechanical allodynia in ipsilateral hind paw at 8 and 16 umol/kg, po at 0.75 to 1 hr; format: functional, organism-based
Rattus norvegicus [20] = assay: Antinociceptive activity in Sprague-Dawley rat chronic constriction injury model assessed as reduction in Von Frey filament-induced mechanical allodynia in ipsilateral hind paw at 8 and 16 umol/kg, po up to 2 hrs; format: functional, organism-based
Rattus norvegicus [21] = assay: Antinociceptive activity in Sprague-Dawley rat chronic constriction model assessed as reduction in Von Frey filament-induced mechanical allodynia in contralateral hind paw at 5 umol/kg, iv administered as bolus injection; format: functional, organism-based
Rattus norvegicus [22] = assay: Antinociceptive activity in Sprague-Dawley rat chronic constriction model assessed as reduction in Von Frey filament-induced mechanical allodynia in ipsilateral hind paw at 5 umol/kg, iv administered as bolus injection 5 mins post-naloxone coadministration; format: functional, organism-based; procedure, shortened: as §2
Rattus norvegicus [23] = assay: Induction of constipation in fasted Sprague-Dawley rat assessed as inhibition of castor oil-induced diarrhea at 16 umol/kg, po administered 5 mins prior to castor-oil challenge measured up to 8 hrs; format: organism-based; conditions: in vivo
Procedure, shortened: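 Drug-naive rats, 200−250 g, fasted ~16 h with water, then 1 h in individual wire-mesh cages without food or water. Oral test item or vehicle; 5 min later 1 mL castor oil by gavage. Diarrhea presence checked hourly to 8 h, scored by fecal boli weight and consistency.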

Rattus norvegicus [24] = assay: Effect on gastrointestinal motility in fasted Sprague-Dawley rat assessed as gastrointestinal propulsion of charcoal meal at 16 umol/kg, po administered prior to charcoal meal measured after 1 hr ( Rvb = 66.5 3.8% ); format: ADME, organism-based; conditions: in vivo
Procedure, shortened: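 Rats 200−250 g fasted ~16 h (water allowed), n = 8 per group, dosed orally just before gavage of 1 mL aqueous 10% activated charcoal/5% gum Arabic. Killed 1 h later (ip pentobarbital, cervical dislocation); small intestine length pylorus to ileocecal junction and farthest charcoal front measured as % propulsion.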

Plasma = assay: Plasma concentration in Sprague-Dawley rat at 10 umol/kg, po from 30 to 60 mins by LC/MS analysis; format: ADME, organism-based; conditions: in vivo, BLD = below limit of detection
Procedure, shortened: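 Male SD rats, 280−310 g, gavaged with 500 μL of […] aqueous solution (10 μmol/kg). Tail-vein blood at 30, 60, 90 min into heparin tubes; plasma protein-precipitated with 3 volumes acetonitrile, supernatant quantified by LC-MS; n = 4.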

Rattus norvegicus [25] = assay: Antinociceptive activity in Sprague-Dawley rat chronic constriction injury model assessed as paw withdrawal threshold to von Frey filament-induced pain 16 umol/kg, iv administered as bolus injection measured at 15 mins; format: functional, organism-based; procedure, shortened: as §1

For `CN1CC[C@]23c4c5ccc(O)c4O[C@H]2[C@@H](O)C=C[C@H]3[C@H]1C5` [MORPHINE], the ED50 (Rattus norvegicus [1]) was 2.6 µmol/kg, the ED50 (Rattus norvegicus [2]) was 20.7 µmol/kg and the Activity (Rattus norvegicus [3]) was “Active”. The Activity (Rattus norvegicus [4]) was “Active”, the Activity (Rattus norvegicus [5]) was “Active” and the Activity (Rattus norvegicus [6]) was “inactive”.

For `CC(C)NCC(O)COc1cccc2ccccc12` (configuration not stated) [PROPRANOLOL], the Papp at 200 µM [7] was 150 ×10⁻⁶ cm/s.

For `NC(=O)[C@H](Cc1ccccc1)NC(=O)[C@H](Cc1c[nH]c2ccccc12)NC(=O)[C@@H]1CCCN1C(=O)[C@H](Cc1ccc(O)cc1)NC(=O)CCC(=O)N[C@@H]1O[C@H](CO)[C@@H](O[C@@H]2O[C@H](CO)[C@H](O)[C@H](O)[C@H]2O)[C@H](O)[C@H]1O`, the half-life at 1 mg/ml [8] was 57.3 min, the Papp at 200 µM [7] was 76 ×10⁻⁶ cm/s and the permeability (Caco-2 [9]) was “impermeable”. For the same compound, the permeability (Caco-2 [10]) was “impermeable”, the permeability (Caco-2 [11]) was “permeable” and the Ki (Mu-type opioid receptor [12]) was 14.9 nM. It also gave a Ki [13] of 4750 nM, a Ratio Ki [14] of 319 and a Ratio Ki [15] of 105. The IC50 (Mu-type opioid receptor [16]) was 590 nM, the Activity (Rattus norvegicus [17]) was “Active” and the Activity (Rattus norvegicus [18]) was “Active”. For the same compound, the ED50 (Rattus norvegicus [1]) was 8.3 µmol/kg, the Activity (Rattus norvegicus [2]) was “Dose-dependent effect” and the ED50 (Rattus norvegicus [2]) was 19.6 µmol/kg. The Activity (Rattus norvegicus [19]) was “Active”, the Activity (Rattus norvegicus [20]) was “Active” and the Activity (Rattus norvegicus [21]) was “inactive”. For the same compound, the Activity (Rattus norvegicus [5]) was “inactive”, the Activity (Rattus norvegicus [22]) was “inactive” and the Activity (Rattus norvegicus [23]) was “Non-toxic”. For the same compound, the Activity (Rattus norvegicus [24]) was 58.5%.

With `NC(=O)[C@H](Cc1ccccc1)NC(=O)[C@H](Cc1c[nH]c2ccccc12)NC(=O)[C@@H]1CCCN1C(=O)[C@@H](N)Cc1ccc(O)cc1` [ENDOMORPHIN-1] the Papp at 200 µM [7] was 0.11 ×10⁻⁶ cm/s, the Cp (Plasma) was “BLD” and the Activity (Rattus norvegicus [25]) was “inactive”.
